Results gathered from unrelated publications.
ADRA2A: Alpha-2A adrenergic receptor (ADRA2A, Homo sapiens, UniProt P08913)
CA1: Carbonic anhydrase 1 (CA1, Homo sapiens, UniProt P00915)
Sigmar1: Sigma non-opioid intracellular receptor 1 (Sigmar1, Rattus norvegicus, UniProt Q9R0C9)
OPRD1: Delta-type opioid receptor (OPRD1, Homo sapiens, UniProt P41143)
Pam: Peptidylglycine alpha-amidating monooxygenase (Pam, Rattus norvegicus, UniProt P14925)
CA2: Carbonic anhydrase 2 (CA2, Homo sapiens, UniProt P00918)
SNCA fibril: Alpha-synuclein, fibril (SNCA, Homo sapiens, UniProt P37840)

COc1ccnc(Oc2ccc(-c3c(C)c(=O)[nH]c(=O)n3C)c(C)c2)c1C(F)(F)F  Ki (ADRA2A; ligand displacement; radioligand): 6.9 µM
NS(=O)(=O)c1ccc(-n2nccc2-c2ccc(N3CCOCC3)cc2)cc1  Ki (CA1; enzyme activity; inhibitor; stopped-flow): > 100 µM
C#CCN(CCCN1CCN(C2CCCCC2)CC1)Cc1ccc(C(=O)c2ccc([N+](=O)[O-])cc2)cc1  Ki (Sigmar1; ligand displacement; radioligand; cell membranes): 0.0298 µM
CNC(=O)[C@@]12C[C@@H]1[C@@H](n1cnc3c(NC4CC4c4ccccc4)nc(C#Cc4ccccc4)nc31)[C@H](O)[C@@H]2O (mixture of isomers)  Ki (OPRD1; ligand displacement; radioligand): > 10 µM
O=C(c1ccc(CNCCCN2CCN(C3CCCCC3)CC2)cc1)c1ccc([N+](=O)[O-])cc1  Ki (Sigmar1; ligand displacement; radioligand; cell membranes): 1.32 µM
CN(C)c1cccc2c(S(=O)(=O)Nc3ccc(C=CC(=O)O)cc3)cccc12  Ki (Pam; enzyme activity; inhibitor): 10 µM
CNC(=O)[C@@]12C[C@@H]1[C@@H](n1cnc3c(NCc4cccc(Cl)c4)nc(C#Cc4ccccc4)nc31)[C@H](O)[C@@H]2O  Ki (OPRD1; ligand displacement; radioligand): > 10 µM
Nc1ccnc2ccccc12  Ki (ADRA2A; ligand displacement; radioligand; cell membranes): 5.6 µM
CCN(CC)Cc1cc(Nc2ccnc3cc(Cl)ccc23)ccc1O  Ki (NAD(P)H dehydrogenase [quinone] 1 (NQO1, Homo sapiens, UniProt P15559); enzyme activity; inhibitor; absorbance): > 100 µM
CC1CCC(C(=O)Nc2nnc(S(N)(=O)=O)s2)CC1 (stereo not drawn)  Ki (CA2; enzyme activity; inhibitor): 0.026 µM
C#CCN(CCCN1CCN(C2CCCCC2)CC1)c1ccc(C(=O)c2ccccc2)cc1  Ki (Sigmar1; ligand displacement; radioligand; cell membranes): 0.652 µM
CCCCOC(=O)[C@@]12C[C@@H]1[C@@H](n1cnc3c(NC)nc(C#Cc4ccc(Cl)s4)nc31)[C@H](O)[C@@H]2O  Ki (OPRD1; ligand displacement; radioligand): > 10 µM
NS(=O)(=O)c1nnc(NC(=O)CC2CC2)s1  Ki (CA1; enzyme activity; inhibitor): 0.372 µM
C#CCNCc1ccc(C(=O)c2ccc([N+](=O)[O-])cc2)cc1  Ki (Sigmar1; ligand displacement; radioligand; cell membranes): 0.12 µM
NS(=O)(=O)c1nnc(NC(=O)CC2CCC2)s1  Ki (CA2; enzyme activity; inhibitor): 0.0049 µM
NS(=O)(=O)c1ccc(-n2nccc2-c2ccc(N3CCCCC3)cc2)cc1  Ki (CA1; enzyme activity; inhibitor; stopped-flow): > 100 µM
CCNc1nc(C#Cc2ccccc2)nc2c1ncn2[C@H]1[C@H](O)[C@H](O)[C@@H]2C[C@@H]21  Ki (OPRD1; ligand displacement; radioligand): > 10 µM
NS(=O)(=O)c1nnc(NC(=O)C2CC2)s1  Ki (CA2; enzyme activity; inhibitor): 0.0246 µM
CNC(=O)[C@@]12C[C@@H]1[C@@H](n1cnc3c(NC)nc(C#Cc4ccccc4)nc31)[C@H](O)[C@@H]2O  Ki (OPRD1; ligand displacement; radioligand): > 10 µM
O=C(O)/C=C/c1c[nH]cn1  Ki (Pam; enzyme activity; inhibitor; pH 6): 10000 µM
COc1ccc(C(=O)Nc2ccc(N3CCC4(CC3)CCN(c3ccccn3)CC4)cc2)cc1  Ki (SNCA fibril; ligand displacement; radioligand): > 1 µM
CCCCN1CCC(COC(=O)c2ccc(N)c(OCF)c2)CC1  Ki (OPRD1; cell-free assay; radioligand): > 10 µM
CNC(=O)[C@@]12C[C@@H]1[C@@H](n1cnc3c(NCc4cccc(Cl)c4)nc(Cl)nc31)[C@H](O)[C@@H]2O  Ki (OPRD1; ligand displacement; radioligand): > 10 µM
CC(C)[C@@H](CC[C@@H](C)[C@H]1CC[C@H]2[C@@H]3[C@H](O)C[C@H]4C[C@@H](NCCCNCCCCNCCCN)CC[C@]4(C)[C@H]3CC[C@]12C)OS(=O)(=O)O  Ki (Receptor-type tyrosine-protein phosphatase F (Homo sapiens, UniProt P10586); enzyme activity; inhibitor): 20 µM
O=C(CN(CCCCI)CCCN1CCN(C2CCCCC2)CC1)Nc1ccc(C(=O)c2ccccc2)cc1  Ki (Sigmar1; ligand displacement; radioligand; cell membranes): 0.172 µM
NS(=O)(=O)c1nnc(NC(=O)C2CCCC2)s1  Ki (CA1; enzyme activity; inhibitor): 0.0765 µM
O=C(O)C=Cc1ccc([N+](=O)[O-])cc1  Ki (Pam; enzyme activity; inhibitor; pH 6): 600 µM
C[C@H]1Oc2cc(cnc2N)-c2c(nn(C)c2C#N)CN(C)C(=O)c2ccc(F)cc21  Ki (Protein-tyrosine kinase 2-beta (PTK2B, Homo sapiens, UniProt Q14289); cell-free assay; lysate): 0.0655 µM
O=C(c1ccccc1)c1ccc(CNCCCN2C(=O)c3ccccc3C2=O)cc1  Ki (Sigmar1; ligand displacement; radioligand; cell membranes): 0.311 µM
COc1ccc(C(=O)Nc2ccc(N3CCCN(c4ccccn4)CC3)cn2)cc1  Ki (SNCA fibril; ligand displacement; radioligand): 0.185 µM
CN(Cc1ccc(NC(=O)C2=Cc3cc(-c4ccc(OCCCCCCCF)cc4)ccc3CCC2)cc1)C1CCOCC1  Ki (ADRA2A; ligand displacement; radioligand): 6.27 µM
NS(=O)(=O)c1nnc(NC(=O)CC2CCCC2)s1  Ki (CA2; enzyme activity; inhibitor): 0.0194 µM
CCCNc1nc(C#Cc2ccc(Cl)s2)nc2c1ncn2[C@H]1[C@H](O)[C@H](O)[C@]2(C(=O)NC)C[C@H]12  Ki (OPRD1; ligand displacement; radioligand): > 10 µM
CN1CCN(c2ccc(-c3ccnn3-c3ccc(S(N)(=O)=O)cc3)cc2)CC1  Ki (CA1; enzyme activity; inhibitor; stopped-flow): > 100 µM
CNC(=O)[C@@]12C[C@@H]1[C@@H](n1cnc3c(NC)nc(C#Cc4ccccc4Cl)nc31)[C@H](O)[C@@H]2O  Ki (OPRD1; ligand displacement; radioligand): > 10 µM
Cc1nc2cc(OCCCCN3CCN(c4cccc(Cl)c4Cl)CC3)ccc2s1  Ki (5-hydroxytryptamine receptor 3A (HTR3A, Homo sapiens, UniProt P46098); cell-free assay; radioligand): 0.13 µM
